The source of these data is article PMC2141641 (The Journal of Cell Biology, 1997).

The test system of test [1] is Bovine adrenal capillary endothelial cells (BCECs). The test can be described thus: Endothelial cell migration assay, BCECs. The test is classed as cell-based. As to conditions: TSP-1 2 nM; fusion protein preincubated 2 h at 4°C; migration 4 h at 37°C. The procedure, abridged: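 Bovine adrenal capillary cells (DME, 10% donor calf serum, 1% endothelial mitogen; passage 15) were starved overnight in DME/0.1% BSA. 3 × 10^4 cells/well were attached 2 h at 37°C to a gelatinized membrane in an inverted Boyden chamber, then reinverted. GST–CD36 fusion proteins were preincubated with 2 nM TSP-1, warmed to room temperature, and added to the top wells. Migration to bFGF ran 4 h at 37°C. Migrated cells/10 high-power fields counted; normalized to bFGF minus background.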

In another test the test system is TSP-1. The note with it: ref Pearce et al., 1995; cited from earlier work.
For test [2], the system named is CD36–GST fusion protein FP298-439. Also on record: species or system human. The note with it: 125I–TSP-1 20 μg/ml; equal to binding in the presence of 5 mM EDTA; n = 5. The procedure, abridged: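 GST–CD36 fusion protein was coated overnight at 4°C at 10 μg/ml in carbonate buffer, pH 9.8 (200–280 ng/well). Wells were washed with TBS-T and blocked with TBS-T/0.5% BSA. 125I–TSP-1 (20 μg/ml; 0.5–1 mCi/mg) in TBS-T was incubated 2 h at 22°C. Wells were washed and bound counts measured by gamma counting. 5 mM EDTA defined nonspecific binding.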

B1: FP298-439: control fusion protein unable to bind TSP-1 spanning CD36 amino acids 298–439 (protein)
chain: KAFASPVENPDNYCFCTEKIISKNCTSYGVLDISKCKEGRPVYISLPHFLYASPDVSEPIDGLNPNEEEHRTYLDIEPITGFTLQFAKRLQVNLLVKPSEKIQVLKNLKRNYIVPILWLNETGTIGDEKANMFRSQVTGKIN
modifications: left off: GST, end not stated, kept
Regarding B1, the “block of TSP-1 inhibition of bFGF-induced migration” value in test [1] is on record as “ineffective”. The “binding of fusion protein to TSP-1” value with TSP-1 is listed as “unable to bind TSP-1”. For the same molecule, the “TSP-1 binding to immobilized fusion protein (in words)” value in test [2] was “only background binding”.
